# Shown are actives, neighbours in structure and some others; about 7.2% of the full set was active somewhere.
# PostGolgi yeast – phenotypic screen on post-Golgi transport, primary screen | inhibition, % at 10 µM | post-Golgi transport phenotypic cell assay | 0.9% of 98,000 active | AID 739, 2007;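 further: yeast cells grown in 1536-well plates; yeast grown about 18 h at 30C before absorbance read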
# PostGolgi ctrl – growth inhibition of yeast control strain, primary screen, counter-screen for post-Golgi transport modulator project; AID 738, 2007; 5% of 98,000 active; inhibition, % at 10 µM; efflux-deficient yeast background strain, growth absorbance A615, 16 h
# PLAP activator – PLAP enzyme activators, biochemical, luminescence, HTS; 1.2% of 96,000 active; activation fold at 20 µM; Alkaline phosphatase, placental type (Homo sapiens), P05187; purified PLAP enzyme, luminescent substrate read-out; active compounds read high; in the data active means activation fold above about 2
# Target sequence (P05187 whole entry, looked up): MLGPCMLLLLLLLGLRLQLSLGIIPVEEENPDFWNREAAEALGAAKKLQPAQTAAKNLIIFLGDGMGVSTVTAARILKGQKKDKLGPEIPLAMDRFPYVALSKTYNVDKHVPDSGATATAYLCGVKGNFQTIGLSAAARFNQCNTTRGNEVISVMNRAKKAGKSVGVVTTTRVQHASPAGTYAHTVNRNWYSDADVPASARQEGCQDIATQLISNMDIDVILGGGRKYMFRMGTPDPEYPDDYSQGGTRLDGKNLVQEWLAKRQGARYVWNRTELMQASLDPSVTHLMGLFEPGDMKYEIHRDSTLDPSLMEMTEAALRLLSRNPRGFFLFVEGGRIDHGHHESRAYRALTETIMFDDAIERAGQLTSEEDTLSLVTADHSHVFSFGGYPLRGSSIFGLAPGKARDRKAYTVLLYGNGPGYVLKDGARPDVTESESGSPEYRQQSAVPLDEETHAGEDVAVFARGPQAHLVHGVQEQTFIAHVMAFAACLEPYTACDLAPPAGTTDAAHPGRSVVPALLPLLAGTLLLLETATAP
# tolC growth inh – growth inhibitors of E. coli tolC mutant, primary screen, strain BW25113 ΔtolC::kan, 384-well. OD615. growth inhibition, % at 10 µM (by protocol). 2.2% of 65,000 active. AID 573, 2007;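 active means growth inhibition at or above a cutoff equal to the mean over every tested compound plus 3 SD, cut at about 60% in these data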;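 further: growth measured after 20 h incubation at 37 °C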
#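 Test system – E. coli BW25113 ΔtolC::kan, tolC deletion mutant strain · Detection – OD at 615 nm · Buffer or medium – LB with kanamycin 50 µg/mL · Times – 20 h compound exposure of bacteria at 37 °C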
# E coli WT exp – growth inhibitors of wild-type E. coli, primary screen, strain BW25113, expanded library, OD600; OD600 absorbance; growth inhibition, % at 100 µM; 0.15% of 98,000 active; AID 710, 2007;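 active means growth inhibition above about 50% at one test dose, limit read from the data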;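 further: growth measured after 20 h incubation at 37 °C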
# Numbers without * were called inactive; nt = not tested or not shown; ! = not confirmed by another sample. Unless noted, no stated cut-off is given here; in the data, active means inhibition above about 30%; inactive means the rest.
SMILES,PostGolgi yeast,PostGolgi ctrl,PLAP activator,tolC growth inh,E coli WT exp
CCOC(=O)N1CCC(NC(=O)C2CCCN(S(C)(=O)=O)C2)CC1 (centres undefined),3,36*,1,-13,0
O=C(Cc1ccccc1)Nc1ccc(-c2nnc(-c3ccco3)o2)cc1,1,16,nt,-6,-6
Cc1ccc(N2CCN(C(=O)c3ccccc3NC(=O)/C=C\C(=O)O)CC2)cc1,-7,6,1.2,nt,7
Cc1cc(C(=O)OCc2nnc(-c3ccccc3)o2)c(C)n1-c1ccccc1,-10,9,1.3,63*,-15
CC(CCc1ccccc1)NC(=O)C(Cc1ccccc1)NS(=O)(=O)c1cccs1 (centres undefined),-1,20,0.7,nt,2
CCCCCc1c(C)nc(Nc2nc(C)c3cc(OC)ccc3n2)[nH]c1=O,6,10,2*,nt,2
CCOC(=O)Nc1ccc(OC)cc1S(=O)(=O)N1CCCCC1,-4,24,0.9,-11,3
Cc1ccc(OCCn2cc(C(=S)N3CCCC3)c3ccccc32)cc1C,-6,31*,1.2,nt,-16
O=C(c1cc(-c2ccccc2O)on1)N1CCc2ccccc2C1,-1,56*,1.1,12,5
Cc1ccc(-c2nnc3sc(CCc4ccccc4)nn23)cc1,6,30*,0.9,67*,-4
Cc1ccc(OCc2nnc(SCC(=O)c3cccs3)n2-c2ccccc2)cc1C,1,19,1,nt,-5
O=C1/C(=C/c2ccc([N+](=O)[O-])cc2)C=C(c2ccccc2)N1c1ccccc1,-3,4,0.9,nt,-18
C=CCOc1c(Cl)cc(C2NC(=O)NC(C)=C2C(=O)OC)cc1Cl (centres undefined),7,51*,0.9,18,-12
O=S1(=O)CC(N2CCCCC2)C(N2CCCCC2)C1 (centres undefined),11,0,1.1,-25,1
Cc1cc(Nc2nc3ccccc3nc2Cl)n(-c2ccc([N+](=O)[O-])cc2)n1,1,32*,0.8,nt,-10
COc1ccc(-c2csc(NCc3ccco3)n2)cc1C,1,4,1,65*,-1
S=c1[nH]nc(CSc2nc3ccccc3s2)n1Cc1ccccc1,-7,34*,1,nt,-6
CCCn1c(SCC#N)nc2c(c1=O)C1(CCCC1)Cc1ccccc1-2,-5,29,1.1,2,-38
CCCn1c(NC(=O)C2CCN(S(=O)(=O)c3cccs3)CC2)nc2ccccc21,1,32*,1.5,42,-3
Cc1ccc(C2=NN3C(C(=O)c4ccccc4)Oc4ccccc4C3C2)cc1 (centres undefined),12,50*,1.2,nt,-14
CCOC(=O)C(NC(=O)c1ccc(F)cc1)(Nc1nnc(C)s1)C(F)(F)F (centres undefined),1,30*,0.9,-23,2
COc1ccc(C(=O)OCCN2C(=O)c3ccccc3C2=O)cc1OC,nt,nt,nt,-5,nt
Cc1ccc(C2=[N+]([O-])C(C)(C)CC2)cc1,2,33*,0.9,nt,4
Cc1ccc(N(CC(O)COCc2ccco2)S(=O)(=O)c2ccc(C)cc2)cc1 (centres undefined),-2,5,1.8,15,5
CCCCc1c(C)c(C#N)c2[nH]c3ccccc3n2c1=O,6,36*,0.8,nt,-12
SMILES,PostGolgi yeast,PostGolgi ctrl,PLAP activator,tolC growth inh,E coli WT exp
C=C1C(C(=O)N2CCOCC2)C1C(=O)N1CCOCC1 (centres undefined),2,9,1.6,-25,-3
CCN(CC)C(=O)CSc1nnc(-c2cc(OC)cc(OC)c2)o1,-7,2,1,4,-5
O=C(Nc1cccnc1)c1ccc2c(c1)C(=O)N(Cc1cccnc1)C2=O,28,30*,1.1,-15,4
Cc1ccc(/C(N)=N/OC(=O)c2cc(-c3ccccc3)nc3ccccc23)cc1,22,31*,1,nt,-7
CN1CCN(c2nc3c(c(=O)n(C)c(=O)n3C)n2Cc2cccc3ccccc23)CC1,7,3,1.8,21,-18
CCCS(=O)(=O)N1CCCC(C(=O)NCCN(CC)c2ccccc2)C1 (centres undefined),6,7,1,-7,2
CCc1nnc(NC(=O)c2ccc(S(=O)(=O)N(CC(C)C)CC(C)C)cc2)o1,5,-10,nt,99*,11
CCOc1cc(C)cc2oc(=O)cc(-c3ccccc3)c12,21,32*,0.7,nt,-2
C=C(C)COc1ccc(-c2nc(N)ncc2Oc2ccc(OC)cc2)c(O)c1,-8,11,0.9,-5,-13
CCCn1c(NC(=O)c2ccccc2)nc2ccccc21,-1,39*,1.2,55,2
COc1ccc(C2(O)CC3CCC(C2)N3c2nc(C)cc(C)c2C#N)cc1 (centres undefined),2,12,1.2,85*,-11
CCOC(=O)c1c(N)sc2c(O)c(Br)ccc12,12,49*,1,12,12
COc1ccccc1C1CC(c2ccccc2)Nc2ncnn21 (centres undefined),-4,15,1.2,22,5
O=C(Cn1c(O)c(/C=C2\C=Nc3ccc(Br)cc32)sc1=O)N1CCCC1,-2,37*,1.5,nt,-8
Cc1ccc2cc(C)c(SCC#N)nc2c1,31*,16,0.9,9,0
c1ccc2sc(Cc3nnc4n3CCCCC4)nc2c1,-2,41*,0.9,-14,-3
COc1ccc(C)cc1NC(=O)CN1CCN(c2ccc(F)cc2)CC1,14,22,1.2,54,-9
NC(=O)C(c1ccc(Cl)cc1)c1ccc(Sc2ccc(Cl)cc2)nn1 (centres undefined),-2,10,1,nt,3
Cc1cc(Cn2ccnc2)c(C)cc1Cn1ccnc1,-5,0,1.2,13,4
O=C(OC1CCc2ccccc2C1=O)c1ccccc1O (centres undefined),-6,19,0.8,68*,6
COc1cc2c(cc1OC)CN(C(=O)CC1CC3CCC1C3)CC2 (centres undefined),-4,10,1.1,7,7
O=C(Nc1ccc2c(c1)OCCO2)C1CCCN(S(=O)(=O)c2cnc[nH]2)C1 (centres undefined),-8,7,1.1,-15,4
Fc1ccc(COc2ccc(/C=N/n3cnnc3)cc2)cc1,10,35*,1.1,11,7
CCCc1cc(=O)n2[nH]c(NCc3c(F)cccc3Cl)nc2n1,-3,2,1.1,15,-7
Brc1cccc(C2CC(c3ccccc3)n3nnnc3N2)c1 (centres undefined),6,9,1,63*,14
Cc1cc(C)c(S(=O)(=O)n2ccc(-c3ccc(OCCN(C)c4ccccn4)cc3)n2)c(C)c1,-4,2,1,nt,-12
O=C(CSc1cccs1)Nc1ccc2ccccc2c1,-13,0,1,nt,11
Cc1cccc(OCC(=O)N/N=C/c2cn[nH]c2-c2ccc(Cl)c(Cl)c2)c1,-5,38*,1.2,nt,-10
COCCn1nnnc1C(c1ccc(OC)c(OC)c1)N1CCN(c2nc3ccccc3s2)CC1 (centres undefined),nt,nt,1.6,11,nt
Cc1ccc(-n2c(-c3c(-c4ccccc4)noc3C)n[nH]c2=S)cc1,-1,13,2.1*,nt,4
